Active and inactive are the calls of the source. The calls are words filed in the database; no cut-off is given here.
Assays:
Aorta [1] = test: Myorelaxant activity in aortic rings isolated from Wistar rat assessed as reduction in 30 mM KCl-induced contractions in presence of 1 uM KATP channel blocker glibenclamide; format: functional, tissue-based
Summary of the method: (§1)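 Endothelium-free rat aorta rings were contracted with 30 mM or 80 mM K+, with 1 or 10 μM glibenclamide present for some 30 mM series. Agent was applied cumulatively. EC50 is the concentration giving 50% relaxation of the KCl-induced contraction, reported as mean ± SEM (n).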

Rattus norvegicus [2] = species on record: Rattus norvegicus; test: Activation of ATP-sensitive potassium channel in perifused Wistar rat pancreatic islets assessed as increase in extracellular K+ concentration at 10 uM measured up to 90 mins in presence of 2.8 mM glucose and extracellular Ca2+ by scintillation counting method; settings: filed as opener, time min <=90
Summary of the method: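 Rat islets were perifused in 2.8 mM glucose with extracellular Ca2+. Extracellular K+ was raised from 5 to 50 mM, and 45Ca outflow was measured with or without agent (10 μM) present continuously. Values are mean ± SEM of 10 individual experiments.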

Aorta [3] = test: Myorelaxant activity in aortic rings isolated from Wistar rat assessed as reduction in 80 mM KCl-induced contractions; format: functional, tissue-based; summary of the method: as §1
Rattus norvegicus [4] = species on record: Rattus norvegicus; test: Activation of ATP-sensitive potassium channel in perifused Wistar rat pancreatic islets assessed as increase in 86Rb outflow at 10 uM measured up to 90 mins by scintillation counting method; settings: filed as opener, time min <=90
Summary of the method: (§2)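 Rat islets were perifused throughout in basal medium with 5.6 mM glucose and extracellular Ca2+, with or without the KATP blocker glibenclamide (10 μM). Test agent was added at 10 μM and 86Rb outflow was followed. Values are mean ± SEM of 6 individual experiments.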

Rattus norvegicus [5] = species on record: Rattus norvegicus; test: Activation of ATP-sensitive potassium channel in perifused Wistar rat pancreatic islets assessed as increase in 45Ca efflux at 10 uM measured up to 90 mins in presence of 2.8 mM glucose and absence of extracellular Ca2+ by scintillation counting method; settings: filed as opener, time min <=90
Summary of the method: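 Perifused rat islets carrying 45Ca were exposed to 2.8 mM glucose in medium with or without extracellular Ca2+. Agent was added at 10 μM and 45Ca outflow was monitored.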

Rattus norvegicus [6] = species on record: Rattus norvegicus; test: Activation of ATP-sensitive potassium channel in perifused Wistar rat pancreatic islets assessed as increase in extracellular K+ concentration at 10 uM measured up to 90 mins in presence of 2.8 mM glucose and absence of extracellular Ca2+ by scintillation counting method; settings: filed as opener, time min <=90
Rattus norvegicus [7] = species on record: Rattus norvegicus; test: Activation of ATP-sensitive potassium channel in perifused Wistar rat pancreatic islets assessed as inhibition of insulin secretion at 10 uM measured up to 90 mins in presence of 16.7 mM glucose by scintillation counting method; settings: filed as opener, time min <=90
Summary of the method: (§3)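 Rat islets were prelabeled with 45Ca and perifused throughout with 16.7 mM glucose. Basal medium either contained extracellular Ca2+ or was Ca2+-free and enriched with 0.5 mM EGTA. Agent was added at 10 μM, and 45Ca outflow and insulin release were followed. Values are mean ± SEM of 5-6 individual experiments.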

[8] = Residual 16.7 mM glucose-induced insulin secretion in Wistar rat pancreatic islets at 0.5 uM incubated for 90 mins in presence of glucose by radioimmunological assay relative to control; settings: Pancreatic islet, 1.5 h
Pancreatic islet [9] = test: (§4) Inhibition of glucose-induced insulin secretion in Wistar rat pancreatic islets incubated for 90 mins in presence of 16.7 mM glucose by radioimmunological assay; format: functional, tissue-based
Summary of the method: (§5)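 Rat pancreatic islets were incubated with 16.7 mM glucose, with test concentrations added to the medium (0.1, 0.5, 1 and 10 μM). Insulin release is given as a percentage of the control (no drug, 16.7 mM glucose), as mean ± SEM with n = number of samples. IC50 is the concentration giving a 50% reduction of the secretory response to glucose.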

[10] = as §4; format: functional, tissue-based; settings: Pancreatic islet, 1.5 h; summary of the method: as §5
Rattus norvegicus [11] = species on record: Rattus norvegicus; test: Activation of ATP-sensitive potassium channel in perifused Wistar rat pancreatic islets assessed as increase in 86Rb outflow at 10 uM measured up to 90 mins by scintillation counting method; settings: filed as opener, time min <=90
Rattus norvegicus [12] = species on record: Rattus norvegicus; test: Activation of ATP-sensitive potassium channel in perifused Wistar rat pancreatic islets assessed as increase in 86Rb outflow at 10 uM measured up to 90 mins in basal media containing 5.6 mM glucose and glibenclamide by scintillation counting method; settings: time min <=90; summary of the method: as §2
Pancreatic islet [13] = test: Increase in intracellular Ca2+ concentration under deprived extracellular calcium and physiological condition in Wistar rat pancreatic islets at 10 uM measured up to 30 mins in presence of 2.8 mM extracellular glucose concentration by Fura-2 dye based fluorescence assay; format: functional, tissue-based; settings: time min <=30
Summary of the method: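 Fura-2-loaded single rat islet cells were kept at 2.8 mM glucose in medium with or without extracellular calcium. Agent was added at 10 μM and fluorescence intensity was monitored.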

Rattus norvegicus [14] = species on record: Rattus norvegicus; test: Activation of ATP-sensitive potassium channel in perifused Wistar rat pancreatic islets assessed as increase in 86Rb outflow at 10 uM measured up to 90 mins by scintillation counting method; settings: filed as opener, time min <=90; remark: listed apart in the source
Aorta [15] = test: Myorelaxant activity in aortic rings isolated from Wistar rat assessed as reduction in KCl-induced contractions measured after 60 mins in presence of 80 mM KCl by force-displacement transducer; format: functional, tissue-based; summary of the method: as §1
Pancreatic islet [16] = test: Decrease in cytosolic Ca2+ concentration during sustained phase in Wistar rat pancreatic islets at 10 uM measured up to 30 mins in presence of 2.8 to 20 mM extracellular glucose concentration by Fura-2 dye based fluorescence assay; format: functional, tissue-based; settings: time min <=30
Summary of the method: (§6)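 Single rat pancreatic islet cells were loaded with fura-2 and cytosolic Ca2+ was read as the 340:380 nm fluorescence ratio. Glucose was raised from 2.8 to 20 mM, in medium with or without external calcium. Agent (10 μM) was added afterwards, during the sustained phase.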

Rattus norvegicus [17] = species on record: Rattus norvegicus; test: Activation of ATP-sensitive potassium channel in perifused Wistar rat pancreatic islets assessed as inhibition of 45Ca outflow at 10 uM measured up to 90 mins in presence of 16.7 mM glucose and extracellular Ca2+ by scintillation counting method; settings: filed as opener, time min <=90; summary of the method: as §3
Rattus norvegicus [18] = species on record: Rattus norvegicus; test: Ratio of EC50 for vasorelaxant activity in aortic rings isolated from Wistar rat assessed as reduction in KCl-induced contractions measured after 60 mins in presence of 80 mM KCl by force-displacement transducer to IC50 for inhibition of 16.7 mM glucose-induced insulin secretion in Wistar rat pancreatic islets incubated for 90 mins in presence of glucose by radioimmunological assay; format: functional
[19] = Residual glucose-induced insulin secretion in Wistar rat pancreatic islets at 1 uM incubated for 90 mins in presence of 16.7 mM glucose by radioimmunological assay relative to control; settings: Pancreatic islet, 1.5 h
Pancreatic islet [20] = test: Increase in intracellular Ca2+ concentration under deprived extracellular calcium and physiological condition in Wistar rat pancreatic islets at 10 uM measured up to 30 mins in presence of 20 mM extracellular glucose concentration by Fura-2 dye based fluorescence assay; format: functional, tissue-based; settings: time min <=30; summary of the method: as §6
Rattus norvegicus [21] = species on record: Rattus norvegicus; test: Activation of ATP-sensitive potassium channel in perifused Wistar rat pancreatic islets assessed as increase in [45]Ca efflux at 10 uM measured up to 90 mins in presence of 16.7 mM glucose and absence of extracellular Ca2+ by scintillation counting method; settings: filed as opener, time min <=90; summary of the method: as §3
Aorta [22] = test: Myorelaxant activity in aortic rings isolated from Wistar rat assessed as reduction in 30 mM KCl-induced contractions in presence of 10 uM KATP channel blocker glibenclamide; format: functional, tissue-based; summary of the method: as §1
[23] = Residual glucose-induced insulin secretion in Wistar rat pancreatic islets at 0.1 uM incubated for 90 mins in presence of 16.7 mM glucose by radioimmunological assay relative to control; settings: Pancreatic islet, 1.5 h
[24] = Residual glucose-induced insulin secretion in Wistar rat pancreatic islets at 10 uM incubated for 90 mins in presence of 16.7 mM glucose by radioimmunological assay relative to control; settings: Pancreatic islet, 1.5 h

CC(C)(C)OC(=O)Nc1ccc2c(c1)C(NC(=O)Nc1cccc(C#N)c1)CC(C)(C)O2 (racemic)
EC50 (Aorta [1]): 11.6 µM | Activity (Rattus norvegicus [2]): Active | EC50 (Aorta [3]): 12.2 µM | Activity (Rattus norvegicus [4]): Active | Activity (Rattus norvegicus [5]): Active | Activity (Rattus norvegicus [6]): Active | Activity (Rattus norvegicus [7]): Active | residual insulin secretion at 0.5 µM [8]: 28.6% | inhibition (Pancreatic islet [9]): Dose-dependent effect | IC50 [10]: 0.24 µM | Activity (Rattus norvegicus [11]): Active | Activity (Rattus norvegicus [12]): inactive | Activity (Pancreatic islet [13]): Active | Activity (Rattus norvegicus [14]): Active | Activity (Aorta [15]): Dose-dependent effect | EC50 (Aorta [15]; 1 h, in the assay text read “30 mM KCl” for “80 mM KCl”): 10.5 µM | Activity (Pancreatic islet [16]): Active | Activity (Rattus norvegicus [17]): Active | Ratio (Rattus norvegicus [18]): 44 | residual insulin secretion at 1 µM [19]: 15.6% | Activity (Pancreatic islet [20]): Active | Activity (Rattus norvegicus [21]): Active | EC50 (Aorta [22]): 9.4 µM | residual insulin secretion at 0.1 µM [23]: 82% | residual insulin secretion at 10 µM [24]: 7.4%
